Assay outcomes: PubChem BioAssay, Broad Institute
Only some compounds are listed: those with a hit (about 1.3% of all), similar ones and a draw of the others.
FN deposit inh – fibronectin deposition inhibition. inhibition, % at 12.6 µM. 0.086% of 350,000 active. AH1F fibroblasts, Alexa488-fibronectin deposition fluorescence, overnight. AID 743247;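 active means mean inhibition across replicates of 30% or more, regardless of how many single replicates reach that level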;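 further: positive control wells lacked labelled fibronectin entirely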
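Material – AH1F fibroblast monolayer, labelled fibronectin deposition · Reagent – labelled fibronectin 24 nM · Timing – 1 h adhesion, overnight exposure · Measured by – fluorescence at 485 nm excitation, 525 nm emission · Read-out – inhibition of fibronectin deposition signal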
MLL AF4-AF9 inh – blocks AF4 peptide binding to human AF9. AlphaScreen, biotin-AF4 peptide binding to FLAG-AF9. inhibition, % at 10 µM. 0.47% of 350,000 active. AID 651704;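 active means every replicate reaching a set inhibition limit, whatever the replicate mean, cut at about 25% in these data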;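 further: 0% = plate neutral control median and 100% = total signal loss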
PDI turbidity – blocks human protein disulfide isomerase activity. AID 588391. 0.052% of 350,000 active. PDI insulin aggregation turbidity, A650, 90 min. inhibition, % at 10 µM;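 active means mean inhibition across replicates of 30% or more, whatever share of single replicates reach that level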
Target sequence (P07237 whole entry, looked up): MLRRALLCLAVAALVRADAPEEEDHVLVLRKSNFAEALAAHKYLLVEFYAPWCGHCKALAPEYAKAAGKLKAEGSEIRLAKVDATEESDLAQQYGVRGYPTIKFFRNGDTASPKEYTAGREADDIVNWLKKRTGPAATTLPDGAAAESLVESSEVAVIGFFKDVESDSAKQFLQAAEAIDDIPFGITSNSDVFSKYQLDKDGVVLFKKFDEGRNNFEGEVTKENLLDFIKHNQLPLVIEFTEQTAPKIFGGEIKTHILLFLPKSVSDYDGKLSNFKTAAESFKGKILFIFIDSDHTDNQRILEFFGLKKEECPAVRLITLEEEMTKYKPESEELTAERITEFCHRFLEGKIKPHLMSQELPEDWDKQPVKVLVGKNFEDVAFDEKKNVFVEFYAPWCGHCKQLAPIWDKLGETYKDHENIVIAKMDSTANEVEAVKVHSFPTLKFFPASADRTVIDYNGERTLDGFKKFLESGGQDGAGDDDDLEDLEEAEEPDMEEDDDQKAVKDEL
ERp5 inh – ERp5 (human) disulfide isomerase inhibition; 0.05% of 350,000 active; inhibition, % at 9.99 µM; Q15084; ERp5 insulin aggregation, absorbance 650 nm, 90 min; AID 651711;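 active means mean replicate inhibition above about 25%, with every replicate also reaching it, limit read from the data, passing the limit was not always enough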
SIRT5 inh – sirtuin-5 (human) deacylase inhibition; 1.1% of 330,000 active; Q9NXA8; AID 652115; inhibition, % at 15 µM; Purified SirT5, succinyl-peptide AMC, trypsin-coupled fluorescence; in the data active means inhibition above about 15%
Starred values were filed as active, the others as inactive; . = no result given; ! = not confirmed by another sample.

SMILES	FN deposit inh	MLL AF4-AF9 inh	PDI turbidity	ERp5 inh	SIRT5 inh
Cc1ccc(-c2ccc(=O)n(CC(=O)Nc3ccc4c(c3)OCCO4)n2)cc1	-1.0	-2.2	2.0	3.8	20.5*
O=C(N[C@H]1CC[C@@H](CCn2cc(-c3ccc(F)cc3)nn2)O[C@H]1CO)c1cnccn1	.	-0.4	.	2.4	0.1
CN1c2ccc(-c3cccc(F)c3)cc2[C@H]2[C@H](CCN2C(=O)C2CCC2)[C@H]1CO	-25.3	28.0*	.	.	.
COc1ccc(CC(NC(C)=O)C(=O)NC2CCN(C(=O)c3cnccn3)CC2)cc1 (stereo unspecified)	12.8	.	11.6	.	.
COc1cccc(C#Cc2ccc3c(c2)O[C@H](CN(C)C(=O)CN2CCOCC2)[C@H](C)CN([C@H](C)CO)S3(=O)=O)c1	7.8	5.3	.	-3.2	-4.0
CC(C)C[C@H](NC(=O)C1CCN(C(=O)[C@H](Cc2ccccc2)NC(=O)OC(C)(C)C)CC1)C(=O)O	3.9	-1.7	3.4	1.5	22.4*
CN1c2ccc(C3=CCCCC3)cc2[C@@H]2[C@@H](CCN2C(=O)C2CCCCC2)[C@H]1CO	-1.2	25.2*	.	-6.1	-16.5
COc1ccc(NC(=O)Nc2ccc3c(c2)C(=O)N([C@H](C)CO)C[C@H](C)[C@@H](CN(C)S(=O)(=O)c2cccs2)OCCCC[C@@H](C)O3)cc1	.	0.2	.	1.3	19.2*
C[C@@H]1CN([C@H](C)CO)C(=O)c2cc(NC(=O)Nc3ccc(C(F)(F)F)cc3)ccc2O[C@@H]1CN(C)C(=O)Nc1ccc2c(c1)OCO2	.	1.4	.	5.5	15.1*
COc1ccc(NC(=O)Nc2ccc3c(c2)C(=O)N([C@H](C)CO)C[C@@H](C)[C@@H](CN(C)S(=O)(=O)c2ccc(F)cc2)OCCCC[C@H](C)O3)cc1	-8.4	-0.7	.	-1.5	12.0
COC(=O)C(CCCN1C(=O)c2ccccc2C1=O)(NC(C)=O)c1nnn(C)n1 (stereo unspecified)	4.4	-0.5	7.1	2.9	0.1
COc1ccc(S(=O)(=O)N(C)C[C@H]2Oc3ccc(NS(=O)(=O)c4c(C)noc4C)cc3CC(=O)N([C@H](C)CO)C[C@H]2C)cc1	.	2.7	.	-7.8	1.7
C[C@@H]1CN([C@@H](C)CO)C(=O)c2ccccc2-c2ccccc2CO[C@H]1CN(C)S(=O)(=O)c1ccc(Cl)cc1	-7.5	12.3	.	2.8	15.5*
c1ccc(CNc2nc(NCc3cccs3)nc3ccsc23)cc1	-0.5	1.2	3.3	3.0	-1.4
CC[C@H](C)[C@H](NC(N)=O)C(=O)Nc1ccc(NC(C)=O)cc1	-12.5	96.1*	-0.9	2.2	3.1
Cc1ccc(S(=O)(=O)N(C)C[C@H]2OCCCC[C@H](C)Oc3ccc(NC(=O)NC4CCCCC4)cc3C(=O)N([C@@H](C)CO)C[C@H]2C)cc1	-0.6	-5.0	.	-8.7	8.6
CCN1CCN(C(=O)/C(C#N)=C/c2ccc(OC(F)F)cc2)CC1	-0.4	-0.4	-4.2	-3.9	17.9*
COC(=O)c1cc(S(=O)(=O)NCc2ccc(Br)cc2)c[nH]1	-10.3	1.7	-5.2	-1.1	21.8*
O=C(C[C@@H]1C[C@H]2c3cc(NS(=O)(=O)c4ccc(F)cc4)ccc3O[C@H]2[C@@H](CO)O1)NCc1ccc(-c2ccccc2)cc1	12.4	0.3	.	12.7	15.9*
CC(C)(C)CC(C)(C)N=C1Nc2ccccc2NC12C[C@H]1CCC(=O)N3CC[C@@H](C2)[C@@H]13 (stereo partly specified)	8.6	28.2*	-2.2	-3.3	2.5
COc1ccc(N(CN2C(=O)C3C4C=CC(C4)C3C2=O)C(=O)c2ccco2)cc1 (stereo unspecified)	9.5	.	0.9	.	.
O=C(CCCl)Nc1nnc(SCC(=O)NC2CCCC2)s1	-1.6	-1.8	-2.2	1.8	60.4*
COc1ccc(S(=O)(=O)Nc2ccc3c(c2)C(=O)N([C@@H](C)CO)C[C@H](C)[C@H](CN(C)S(=O)(=O)c2ccc(C)cc2)OCCCC[C@@H](C)O3)cc1	1.0	1.2	.	-4.3	9.5
C[C@@H]1CN([C@@H](C)CO)S(=O)(=O)c2ccc(C#C[C@@H](C)O)cc2O[C@H]1CN(C)Cc1ccc(-c2ccccc2)cc1	.	1.3	.	5.0	34.6*
Cc1ccccc1C(=O)NCC(=O)OCC(=O)NNC(=O)c1ccccc1F	-5.2	-0.3	1.3	1.2	-2.4
SMILES	FN deposit inh	MLL AF4-AF9 inh	PDI turbidity	ERp5 inh	SIRT5 inh
CC(C)(C)NC(=S)NC(=O)C12CCC3CC(CC(C3)C1)C2	.	3.0	-7.7	0.0	11.9
OCCN(CCO)c1ncnc2c1sc1nc(N3CCOCC3)c3c(c12)CCCC3	18.4*	.	5.8	.	.
O=C(c1ccc2c(c1)OCO2)N1C[C@@H]2[C@H](c3ccccc31)[C@@H](CO)N2CC1CCCC1	.	1.4	.	7.2	-0.5
Oc1ccccc1C=NCCN=Cc1ccccc1O	11.9	-3.5	1.3	4.0	-4.5
CC1CCN(S(=O)(=O)c2ccc(C(=O)N(C)C3CCS(=O)(=O)C3)cc2)CC1 (stereo unspecified)	-3.0	-0.3	2.2	11.6	24.9*
O=S(=O)(c1ccccc1)N1CCCCN2[C@@H](CO)[C@H](c3ccc(-c4ccccc4F)cc3)[C@@H]2C1	.	.	.	-0.2	-2.3
C/C=C/c1ccc([C@@H]2[C@H]3CN(S(=O)(=O)c4ccc(F)cc4)CCCCN3[C@H]2CO)cc1	.	-0.4	.	2.3	15.6*
CCCN1/C(=C2/SC(=S)N(CC)C2=O)C=Cc2ccccc21	11.5	.	2.4	.	.
O=S(=O)(N[C@@H]1CC[C@@H](CCn2cc(Cc3ccccc3)nn2)O[C@H]1CO)c1ccccc1F	-8.0	2.8	.	2.7	19.8*
O=C(Nc1ccc(F)cc1)c1nc(S(=O)(=O)Cc2ccccc2)ncc1Cl	-0.8	-9.0	2.5	7.8	1.5
NS(=O)(=O)c1ccccc1	-10.8	-7.4	-4.7	0.0	-4.8
Cc1cccc(S(=O)(=O)N(C)C[C@@H]2OCc3ccccc3-c3c(n(C)c4ccccc34)C(=O)N([C@H](C)CO)C[C@@H]2C)c1	10.0	7.0	.	4.3	20.2*
Cc1ccc(S(=O)(=O)C=CS(=O)(=O)c2ccc(C)cc2)cc1	15.9	5.3	3.7	31.5*	1.8
Cc1ccc(-c2ccc([C@@H]3[C@@H](CO)N4CCCCN(S(=O)(=O)c5cccc(C)c5)C[C@H]34)cc2)cc1	.	-0.1	.	-3.9	23.0*
CSc1nnc([C@H](Cc2c[nH]c3ccccc23)NC(=O)OC(C)(C)C)o1	-0.8	9.5	27.6	-8.0	-0.2
COc1ccc(S(=O)(=O)Nc2ccc3c(c2)C(=O)N([C@H](C)CO)C[C@H](C)[C@H](CN(C)C(=O)Nc2ccccc2)O3)cc1	.	0.2	.	28.9*	6.9
c1ccc2oc(-c3nn4c(Cn5cnc6ccccc65)nnc4s3)cc2c1	-4.9	0.2	4.2	3.3	-2.1
COc1ccccc1NC(=O)N[C@@H]1CC[C@H](CCNS(=O)(=O)c2ccc(Cl)cc2)O[C@@H]1CO	-8.1	2.6	.	-1.5	26.1*
COc1ccc(S(=O)(=O)Nc2ccc3c(c2)C(=O)N([C@H](C)CO)C[C@H](C)[C@H](CN(C)S(=O)(=O)c2cccs2)OCCCC[C@H](C)O3)cc1	5.3	3.6	.	5.0	17.9*
O=C1C[C@@H](c2ccc(O[C@@H]3O[C@H](CO)[C@@H](O)[C@H](O)[C@H]3O)cc2)Oc2cc(O)ccc21	16.5	-1.3	35.7*	3.2	.
CCn1nc2cc(C(=O)NCCc3cccs3)ccc2c1OC	-4.9	25.9*	2.9	1.0	-1.5
COc1ccc(-n2nnc3c(=O)n(CC(=O)N4CCCCC4)cnc32)cc1	0.3	5.3	.	0.7	15.4*
